This note sets out measurements from ChEMBL document CHEMBL3875200, “Bivalent SIRT1 inhibitors” (Bioorg Med Chem Lett, 2017).

Calls of active or inactive are those of the source. The rule behind the calls is not given here. Where only a bound is given, the exact number is not on record here.

Series [1] deals with T1, NAD-dependent protein deacetylase sirtuin-1 (Homo sapiens, UniProt Q96EB6).
T1 sequence (Q96EB6 whole entry): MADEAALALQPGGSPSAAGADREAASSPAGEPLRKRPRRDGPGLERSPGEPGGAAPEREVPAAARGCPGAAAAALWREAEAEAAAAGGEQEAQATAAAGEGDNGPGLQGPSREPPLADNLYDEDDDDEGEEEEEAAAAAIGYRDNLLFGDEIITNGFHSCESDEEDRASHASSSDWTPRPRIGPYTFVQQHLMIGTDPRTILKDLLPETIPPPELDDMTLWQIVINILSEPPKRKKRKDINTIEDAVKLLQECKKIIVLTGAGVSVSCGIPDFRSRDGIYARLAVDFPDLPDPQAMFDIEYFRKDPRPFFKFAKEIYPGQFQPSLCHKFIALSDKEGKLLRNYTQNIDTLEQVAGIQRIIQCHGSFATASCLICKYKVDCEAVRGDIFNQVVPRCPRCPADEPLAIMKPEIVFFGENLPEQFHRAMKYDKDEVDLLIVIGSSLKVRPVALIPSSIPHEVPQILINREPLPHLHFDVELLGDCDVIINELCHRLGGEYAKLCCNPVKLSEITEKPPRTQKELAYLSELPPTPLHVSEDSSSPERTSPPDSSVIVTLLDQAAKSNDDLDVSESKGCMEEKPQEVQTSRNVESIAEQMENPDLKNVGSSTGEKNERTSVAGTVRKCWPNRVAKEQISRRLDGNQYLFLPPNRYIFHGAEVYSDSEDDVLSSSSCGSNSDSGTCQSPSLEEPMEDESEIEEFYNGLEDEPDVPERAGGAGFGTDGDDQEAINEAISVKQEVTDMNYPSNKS
The experiment in a line: Inhibition of recombinant human His6/GST-tagged SIRT1 expressed in Escherichia coli assessed as reduction in H2N-HK-[Nepsilon-acetyl-lysine]-LM-COOH deacetylation measured after 10 mins in presence of beta-NAD+ by RP-HPLC assay.

The target of series [2] is T2, NAD-dependent protein deacetylase sirtuin-1 (Homo sapiens) (UniProt Q96EB6).
T2 sequence (whole entry): T1 sequence (Q96EB6 whole entry)
The series can be described thus: Reversible inhibition of recombinant human His6/GST-tagged SIRT1 expressed in Escherichia coli assessed as inhibition of H2N-HK-[epsilonN-acetyl-lysine]-LM-COOH deacetylation measured after 10 mins in presence of beta-NAD+ by Dixon plot analysis.

The target in series [3] is T3, NAD-dependent protein deacetylase sirtuin-2 (Homo sapiens, UniProt Q8IXJ6).
T3 sequence (Q8IXJ6 whole entry): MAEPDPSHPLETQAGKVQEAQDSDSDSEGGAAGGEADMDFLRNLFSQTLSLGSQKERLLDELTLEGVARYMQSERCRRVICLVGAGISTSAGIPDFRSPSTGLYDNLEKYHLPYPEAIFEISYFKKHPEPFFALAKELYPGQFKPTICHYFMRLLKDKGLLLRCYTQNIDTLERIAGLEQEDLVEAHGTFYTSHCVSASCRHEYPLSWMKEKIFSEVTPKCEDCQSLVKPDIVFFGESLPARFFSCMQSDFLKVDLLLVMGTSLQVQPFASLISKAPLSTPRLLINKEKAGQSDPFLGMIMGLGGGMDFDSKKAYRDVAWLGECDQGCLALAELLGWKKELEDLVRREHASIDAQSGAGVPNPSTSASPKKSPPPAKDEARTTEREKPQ
The series can be described thus: Inhibition of recombinant human His6-tagged SIRT2 (2 to 389 residues) expressed in Escherichia coli assessed as inhibition of H2N-HK-[epsilonN-acetyl-lysine]-LM-COOH deacetylation measured after 12 mins in presence of beta-NAD+ by RP-HPLC analysis.

A short description of series [4]: Aqueous solubility of the compound. The format is physicochemical. Conditions: buffer.
Series [5] addresses T4, NAD-dependent protein deacetylase sirtuin-3, mitochondrial (Homo sapiens, UniProt Q9NTG7).
T4 sequence (Q9NTG7 whole entry): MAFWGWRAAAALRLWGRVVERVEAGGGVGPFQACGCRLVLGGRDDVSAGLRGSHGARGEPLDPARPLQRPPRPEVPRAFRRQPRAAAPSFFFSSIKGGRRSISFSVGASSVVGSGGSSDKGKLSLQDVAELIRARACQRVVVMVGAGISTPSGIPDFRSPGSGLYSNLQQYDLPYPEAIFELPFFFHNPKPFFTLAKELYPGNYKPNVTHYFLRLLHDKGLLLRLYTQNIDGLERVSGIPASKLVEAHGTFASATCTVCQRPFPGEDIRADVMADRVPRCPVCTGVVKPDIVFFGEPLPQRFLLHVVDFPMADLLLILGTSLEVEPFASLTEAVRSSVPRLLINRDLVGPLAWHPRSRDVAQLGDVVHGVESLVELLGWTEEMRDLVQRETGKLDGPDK
The experiment in a line: Inhibition of recombinant human His6-tagged SIRT3 (101 to 399 residues) expressed in Escherichia coli assessed as inhibition of H2N-HK-[epsilonN-acetyl-lysine]-LM-COOH deacetylation measured after 10 mins in presence of beta-NAD+ by reversed-phase C18 HPLC analysis.

Series [6] is filed under the species Homo sapiens. The series can be described thus: Selectivity ratio of IC50 for recombinant human His6/GST-tagged SIRT1 expressed in Escherichia coli to IC50 for recombinant human His6-tagged SIRT2 (2 to 389 residues) expressed in Escherichia coli.
The species entered for series [7] is Homo sapiens. The experiment in a line: Selectivity ratio of IC50 for recombinant human His6/GST-tagged SIRT1 expressed in Escherichia coli to IC50 for recombinant human His6-tagged SIRT3 (101 to 399 residues) expressed in Escherichia coli.
The target in series [8] is T2, NAD-dependent protein deacetylase sirtuin-1 (Homo sapiens). The experiment in a line: Competitive inhibition of recombinant human His6/GST-tagged SIRT1 expressed in Escherichia coli assessed as deacetylation of H2N-HK-[epsilonN-acetyl-lysine]-LM-COOH at 4 to 8.5 uM measured after 10 mins in presence of constant beta-NAD+ and varying substrate concentration by Lineweaver-Burk plot analysis. In short, it runs like this: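 Inhibitor tested against varied acetyl-lysine peptide substrate H2N-HK-(Nε-acetyl-lysine)-LM-COOH. A competitive inhibition constant (Kis) and the apparent Km for this peptide were derived from the kinetic data.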

Series [9] shares this target. The series can be described thus: Non-competitive inhibition of recombinant human His6/GST-tagged SIRT1 expressed in Escherichia coli assessed as deacetylation of H2N-HK-[epsilonN-acetyl-lysine]-LM-COOH at 4 to 8.5 uM measured after 10 mins in presence of varying beta-NAD+ and constant substrate concentration by Lineweaver-Burk plot analysis. In short, it runs like this: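 β-NAD⁺ was the varied co-substrate. An uncompetitive-intercept inhibition constant (Kii) and the apparent Km for β-NAD⁺ were derived from the kinetic data.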

By IC50 is commonly meant the concentration that gives 50% inhibition. Turning to `CC(=O)NCCCC[C@H](NC(=O)[C@H](CCCCNC(=O)CSc1nc2ccccc2s1)NC(=O)[C@H](CCCCNC(C)=O)NC(C)=O)C(N)=O`, in series [1], the IC50 is 77.5 µM.
Consider `CC(=O)NCCCC[C@H](NC(=O)[C@H](CCCCNC(=O)CCCSc1nc2ccccc2s1)NC(=O)[C@H](CCCCNC(C)=O)NC(C)=O)C(N)=O`, for which the IC50 in series [1] turned out to be 27 µM.
Take `CC(=O)NCCCC[C@H](NC(=O)[C@H](CCCCNC(=O)CCCCCSc1nc2c(N)ncnc2[nH]1)NC(=O)[C@H](CCCCNC(C)=O)NC(C)=O)C(N)=O`: the IC50 in series [1] is over 900 µM.
On to `CC(=O)NCCCC[C@H](NC(=O)[C@H](CCCCNC(=O)CCCCCSc1nc2ccccc2[nH]1)NC(=O)[C@H](CCCCNC(C)=O)NC(C)=O)C(N)=O`, for which, in series [1], the IC50 was determined as 187 µM.
In the case of `CC(=O)NCCCC[C@H](NC(=O)[C@H](CCCCNC(=O)CSc1nnc(/C=C/c2ccccc2)[nH]1)NC(=O)[C@H](CCCCNC(C)=O)NC(C)=O)C(N)=O`, in series [1], the half-maximal inhibitory concentration (IC50) came to 150 µM.
Take `CC(=O)NCCCC[C@H](NC(=O)[C@H](CCCCNC(=O)CNC(=O)CNC(=O)CSc1nc2ccccc2s1)NC(=O)[C@H](CCCCNC(C)=O)NC(C)=O)C(N)=O`: the IC50 in [1] was found to be 116 µM.
As to `CC(=O)NCCCC[C@H](NC(=O)[C@H](CCCCNC(=O)CCCCCCCSc1nc2c(N)ncnc2[nH]1)NC(=O)[C@H](CCCCNC(C)=O)NC(C)=O)C(N)=O`, the IC50 in [1] stood at 45.8 µM.
As for `CC(=O)NCCCC[C@H](NC(=O)[C@H](CCCCNC(=O)CCCCCSc1cccc2ccccc12)NC(=O)[C@H](CCCCNC(C)=O)NC(C)=O)C(N)=O`, the IC50 in series [1] was 14.6 µM.
As for `CC(=O)NCCCC[C@H](NC(=O)[C@H](CCCCNC(=O)CSc1ncc(-c2ccccc2)s1)NC(=O)[C@H](CCCCNC(C)=O)NC(C)=O)C(N)=O`, in [1], the IC50 was 18 µM.
With `CC(=O)NCCCC[C@H](NC(=O)[C@H](CCCCNC(=O)CCCCCSc1ccc2ccccc2c1)NC(=O)[C@H](CCCCNC(C)=O)NC(C)=O)C(N)=O`, in series [1], the IC50 worked out at 14.6 µM.
On to `CC(=O)NCCCC[C@H](NC(=O)[C@H](CCCCNC(=O)CI)NC(=O)[C@H](CCCCNC(C)=O)NC(C)=O)C(N)=O`, for which the inhibition result in series [2] was “Active”. Further, the IC50 in series [3] was found to be 22.2 µM; in series [1] it was 39.3 µM.
Take `CC(=O)NCCCC[C@H](NC(=O)[C@H](CCCCNC(=O)CSCc1ccccc1)NC(=O)[C@H](CCCCNC(C)=O)NC(C)=O)C(N)=O`: the IC50 in [1] was 171 µM.
Still for that read-out and setting: the figure for `CC(=O)NCCCC[C@H](NC(=O)[C@H](CCCCNC(=O)CCCCCSc1ncc(-c2ccccc2)s1)NC(=O)[C@H](CCCCNC(C)=O)NC(C)=O)C(N)=O` is 15.4 µM.
For the compound `CC(=O)NCCCC[C@H](NC(=O)[C@H](CCCCNC(=O)CCCCCCCSc1nc2ccccc2s1)NC(=O)[C@H](CCCCNC(C)=O)NC(C)=O)C(N)=O`, in [1], the IC50 stood at 5.3 µM. For the same compound, in [4], the solubility result was “Insoluble”.
Take `CC(=O)NCCCC[C@H](NC(=O)[C@H](CCCCNC(=O)CCCCCSCc1ccccc1)NC(=O)[C@H](CCCCNC(C)=O)NC(C)=O)C(N)=O`: in series [1], the IC50 turned out to be 57.7 µM.
On to `CC(=O)NCCCC[C@H](NC(=O)[C@H](CCCCNC(=O)CCCCCSc1nc2ccccc2s1)NC(=O)[C@H](CCCCNC(C)=O)NC(C)=O)C(N)=O`, for which the IC50 in series [5] is over 1000 µM; in [3] it was over 200 µM; in [1] it was 12.4 µM. Further, the values for the Ratio IC50 in series [6] and in series [7] were over 16 and over 81, respectively. In addition, the inhibition result in series [8] and in series [9] was “Active” each time.
On to `CC(=O)NCCCC[C@H](NC(=O)[C@H](CCCCNC(=O)CCCCCCSc1nc2ccccc2s1)NC(=O)[C@H](CCCCNC(C)=O)NC(C)=O)C(N)=O`, for which the IC50 in series [1] came to 30 µM.
Turning to `CC(=O)NCCCC[C@H](NC(=O)[C@H](CCCCNC(=O)CNC(=O)CI)NC(=O)[C@H](CCCCNC(C)=O)NC(C)=O)C(N)=O`, the inhibition entry in series [2] is “Active”. In series [1], the IC50 is over 200 µM.
Consider `CC(=O)NCCCC[C@H](NC(=O)[C@H](CCCCNC(=O)CCCCCSc1nc2ccccc2o1)NC(=O)[C@H](CCCCNC(C)=O)NC(C)=O)C(N)=O`, for which, in series [1], the IC50 amounted to 133 µM.
